Source: PubChem BioAssay (several laboratories)
Most compounds without a hit are left out; they make up all but 3% or so of the library.
Tn6 DDE FP: inhibitors of Tn6 peptide binding to fibrin DD(E), primary screen, biochemical, fluorescence polarization, human fibrin, Tn6 probe. Fibrin DD(E) TRITC-Tn6 fluorescence polarization displacement. inhibition, % at 8.3 µM. 370,000 tested, 0.21% active. AID 720509, 2013;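 active = inhibition above a per-campaign cutoff: mean of compounds within control limits plus 3 SD, cut at about 15% in these data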;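 also: 0% = median of all compound wells on the plate and 100% = blocking peptide control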
Target sequence (P02675 whole entry, looked up): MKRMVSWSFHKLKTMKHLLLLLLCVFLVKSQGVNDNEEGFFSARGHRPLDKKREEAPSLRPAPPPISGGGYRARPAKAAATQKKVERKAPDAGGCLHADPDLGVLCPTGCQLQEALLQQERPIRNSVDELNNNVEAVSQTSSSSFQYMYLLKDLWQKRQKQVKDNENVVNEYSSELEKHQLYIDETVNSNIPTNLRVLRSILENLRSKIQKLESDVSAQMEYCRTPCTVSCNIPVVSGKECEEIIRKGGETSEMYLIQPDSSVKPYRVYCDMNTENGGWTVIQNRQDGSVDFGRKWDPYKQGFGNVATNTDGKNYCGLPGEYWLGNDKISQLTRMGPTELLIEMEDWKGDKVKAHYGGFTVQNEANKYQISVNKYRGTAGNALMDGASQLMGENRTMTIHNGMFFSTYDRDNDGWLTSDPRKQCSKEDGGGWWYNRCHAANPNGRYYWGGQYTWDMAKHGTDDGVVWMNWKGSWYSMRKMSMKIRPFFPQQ
KLK7 zymogen act: proKLK7 zymogen activators, primary screen, biochemical, fluorescence intensity; Kallikrein-7 (Homo sapiens), P49862; purified proKLK7, EDANS-DABCYL substrate fluorescence; 100% is mature enzyme control, 0% vehicle; activation, % at 7 µM; 370,000 tested, 0.9% active;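 active = activation above the mean of all tested compounds plus 3 SD, computed per campaign excluding outliers beyond control limits, cut at about 13% in these data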
PLC-gamma1 inh: PLC-gamma1 enzyme inhibitors, primary screen, biochemical, fluorescence, purified enzyme. 1-phosphatidylinositol 4,5-bisphosphate phosphodiesterase gamma-1 (Homo sapiens), P19174. fluorogenic substrate. inhibition, % at 12.2 µM. 370,000 tested, 0.84% active. AID 720700, 2013; in the data active = inhibition above about 9.5%
NRP1-CendR mod: modulators of CendR peptide binding to NRP-1, primary screen, biochemical, fluorescence polarization, uHTS; Neuropilin-1 (Homo sapiens), O14786; FAM-RPARPAR peptide binding to NRP-1; inhibition, % at 25 µM; 360,000 tested, 0.85% active; AID 602438, 2012;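 active = inhibition or corrected inhibition above about 18%, plus a signal ratio from 0.5 to 1.5, limit read from the data, passing the limit was not always enough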
PLC-beta3 inh: human PLC-beta3 inhibitors, primary screen, biochemical, fluorescence. inhibition, % at 12.2 µM. AID 720704, 2013. 370,000 tested, 0.18% active. 1-phosphatidylinositol 4,5-bisphosphate phosphodiesterase beta-3 (Homo sapiens), Q01970. Purified PLC-beta3, fluorogenic substrate; in the data active = inhibition above about 11%;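 also: 0% = median of compound wells on plate and 100% = full blocker control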
Tn7 DDE FP: inhibitors of Tn7 peptide binding to fibrin DD(E), primary screen, biochemical, fluorescence polarization, human fibrin, Tn7 probe. FP displacement of FITC-Tn7 peptide from fibrin DD(E); 0% = median of compound wells per plate. inhibition, % at 8.3 µM. 370,000 tested, 0.13% active;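 active = inhibition above the mean of compounds falling within the control limits plus 3 SD of them, cut at about 14% in these data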;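 also: 0% = plate median of compound wells and 100% = 10 µM Aha-Tn7 peptide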
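Assay system: human fibrin DD(E). Input: DD(E) 2 µM final. Medium: Tris buffer with calcium and detergent, pH 7.8. Compound dosing: single point at 8.3 µM. Timing: 10 min plus 3 h, room temperature. Technique: fluorescence polarization of the labelled Tn7 tracer. Read-out: percent inhibition. Replicates: singlicate testing.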
* marks the source's active call; other numbers are inactive results.

How did COc1ccccc1NS(=O)(=O)c1ccc(N/N=C/C=C/c2ccccc2[N+](=O)[O-])c([N+](=O)[O-])c1 do in these assays?
Tn6 DDE FP: 3; KLK7 zymogen act: 0; PLC-gamma1 inh: 1; NRP1-CendR mod: 29*; PLC-beta3 inh: 1; Tn7 DDE FP: 3

What do the screens show for `COc1ccccc1NC(=O)c1sc2nc(N3CCOCC3)c3c(c2c1N)CCCC3`?
Tn6 DDE FP: 2; KLK7 zymogen act: -1; PLC-gamma1 inh: -47; NRP1-CendR mod: 14; PLC-beta3 inh: -68; Tn7 DDE FP: -4

What do the screens show for `O=C1C=C(O)c2cccc3cccc1c23`?
Tn6 DDE FP: -1; KLK7 zymogen act: 0; PLC-gamma1 inh: -4; NRP1-CendR mod: 41*; PLC-beta3 inh: -17; Tn7 DDE FP: -3

How did CC(C(=O)NN=C(c1ccccc1)c1ccccc1)N1CCOCC1 (stereo unspecified) do in these assays?
Tn6 DDE FP: 2; KLK7 zymogen act: 0; PLC-gamma1 inh: 5; NRP1-CendR mod: 26*; PLC-beta3 inh: 6; Tn7 DDE FP: 3

Results for Cc1ccc(CN2C(=O)CCC2C(=O)NC2CC2)cc1 (stereo unspecified) ?
Tn6 DDE FP: -1; KLK7 zymogen act: -1; PLC-gamma1 inh: 0; NRP1-CendR mod: 26*; PLC-beta3 inh: -2; Tn7 DDE FP: 3

What do the screens show for `CCOC(=O)C1(Cc2ccccc2)CCN(Cc2ccc(C)cc2)CC1`?
Tn6 DDE FP: 2; KLK7 zymogen act: 0; PLC-gamma1 inh: 3; PLC-beta3 inh: 4; Tn7 DDE FP: 6

Results for CCc1cc(C(=O)Nc2ccc(OC)nc2)sc1C ?
Tn6 DDE FP: 9; KLK7 zymogen act: 0; PLC-gamma1 inh: -4; NRP1-CendR mod: 24*; PLC-beta3 inh: -12; Tn7 DDE FP: 10

Results for O=C1Nc2ccccc2/C1=N/N=C/c1cccc(O)c1 ?
Tn6 DDE FP: 0; KLK7 zymogen act: 0; PLC-gamma1 inh: 3; NRP1-CendR mod: -6; PLC-beta3 inh: -10; Tn7 DDE FP: -3

What do the screens show for `COC(=O)CNC(=O)[C@H](Cc1ccccc1)NC1(C(=O)NCCc2c[nH]c3ccccc23)CCCCC1`?
Tn6 DDE FP: 8; PLC-gamma1 inh: 5; PLC-beta3 inh: 1; Tn7 DDE FP: -4

What do the screens show for `COc1ccccc1NC(=O)c1ccc(C)c(S(=O)(=O)N2CCCCC2)c1`?
Tn6 DDE FP: -11; KLK7 zymogen act: 0; PLC-gamma1 inh: 13*; NRP1-CendR mod: -4; PLC-beta3 inh: -1; Tn7 DDE FP: -1

What do the screens show for `O=[N+]([O-])c1cccc2[nH]c(CNc3nc(N4CCOCC4)nc4c3ncn4-c3ccsc3)nc12`?
Tn6 DDE FP: -2; PLC-gamma1 inh: -1; PLC-beta3 inh: 0; Tn7 DDE FP: 2

What do the screens show for `NC(=S)NNC(=S)Nc1ccccc1`?
Tn6 DDE FP: 1; KLK7 zymogen act: -1; PLC-gamma1 inh: 1; NRP1-CendR mod: 39*; PLC-beta3 inh: 5; Tn7 DDE FP: 1

What do the screens show for `COc1ccc2c(c1)[nH]c1c(=O)n(CCCN3CCOCC3)cnc12`?
Tn6 DDE FP: -5; KLK7 zymogen act: -1; PLC-gamma1 inh: -1; NRP1-CendR mod: -6; PLC-beta3 inh: 2; Tn7 DDE FP: 3

How did Cc1ccc2cc(CN(CCCN(C)C)C(=S)NCc3ccccc3)c(=O)[nH]c2c1C do in these assays?
Tn6 DDE FP: 1; KLK7 zymogen act: 0; PLC-gamma1 inh: 4; NRP1-CendR mod: 7; PLC-beta3 inh: 0; Tn7 DDE FP: -2

How did CCCCOCCCNC(=O)C[C@H]1C[C@@]2(C(=O)OC)C(=C[C@H](C3CCCC3)O[C@@H]2C)N(Cc2cccc3ccccc23)C1=O do in these assays?
Tn6 DDE FP: 2; KLK7 zymogen act: 1; PLC-gamma1 inh: 1; PLC-beta3 inh: 5; Tn7 DDE FP: -5

How did CCCCOc1ccc(C(=O)NC2CCCCN(CC)C2=O)cc1 (stereo unspecified) do in these assays?
Tn6 DDE FP: 4; KLK7 zymogen act: 0; PLC-gamma1 inh: 2; PLC-beta3 inh: 3; Tn7 DDE FP: 3

What do the screens show for `COc1ccc(-c2csc(NCCc3nc4cc(C(=O)NCCCO)ccc4n3Cc3ccc(C)cc3)n2)cc1`?
Tn6 DDE FP: 1; KLK7 zymogen act: 0; PLC-gamma1 inh: 1; NRP1-CendR mod: 27*; PLC-beta3 inh: -2; Tn7 DDE FP: 8

What do the screens show for `CC(=O)N1CCN(S(=O)(=O)c2ccc3c(c2)oc(=O)n3C)CC1`?
Tn6 DDE FP: 6; KLK7 zymogen act: 0; PLC-gamma1 inh: 1; PLC-beta3 inh: 3; Tn7 DDE FP: 4

How did N=c1c(C(=O)NCCc2ccccc2)cc2c(=O)n3ccccc3nc2n1Cc1ccco1 do in these assays?
Tn6 DDE FP: -6; KLK7 zymogen act: -9; PLC-gamma1 inh: inactive; NRP1-CendR mod: -2; PLC-beta3 inh: inactive; Tn7 DDE FP: -9

What do the screens show for `C/C(C/C(C)=C1/SC(=S)NC1=O)=C1\SC(=S)NC1=O`?
Tn6 DDE FP: -4; KLK7 zymogen act: 0; PLC-gamma1 inh: 73*; NRP1-CendR mod: -232; PLC-beta3 inh: -3; Tn7 DDE FP: 1

What do the screens show for `CSCCCNc1nc(C)nc2c1nnn2Cc1ccccc1`?
Tn6 DDE FP: 3; KLK7 zymogen act: 0; PLC-gamma1 inh: 5; PLC-beta3 inh: 4; Tn7 DDE FP: -5

Results for CCOc1cc(C2C3=C(CCCC3=O)Nc3nc(C(=O)OC)nn32)ccc1OC (stereo unspecified) ?
Tn6 DDE FP: -5; KLK7 zymogen act: 2; PLC-gamma1 inh: 6; NRP1-CendR mod: -3; PLC-beta3 inh: 3; Tn7 DDE FP: -6

How did O=C(Cc1ccc([N+](=O)[O-])cc1)N/N=C/c1cccnc1 do in these assays?
Tn6 DDE FP: 4; KLK7 zymogen act: 0; PLC-gamma1 inh: 1; NRP1-CendR mod: -2; PLC-beta3 inh: -5; Tn7 DDE FP: 0

Results for Cn1c(C(=O)N2CCN(C(=O)c3ccco3)CC2)cc2c(=O)n3ccccc3nc21 ?
Tn6 DDE FP: -4; KLK7 zymogen act: 46*; PLC-gamma1 inh: inactive; NRP1-CendR mod: -4; PLC-beta3 inh: inactive; Tn7 DDE FP: 7
